Compound activity deposited in PubChem BioAssay by several laboratories.
SIAE inh = inhibitors of human sialic acid acetylesterase SIAE; inhibition, % at 9.66 µM; AID 1053197; Q9HAT2; hit rate 0.69% among 370,000; SIAE FP-Rh probe binding, fluorescence polarization;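 active = inhibition above a cutoff: mean of compounds within the control limits plus 3 SD of those, cut at about 17% in these data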
PAD4 FP inh = PAD4 (human) enzyme inhibition. hit rate 0.41% among 330,000. inhibition, % at 6.36 µM. AID 485272. Q9UM07. recombinant PAD4, RCA probe fluorescence polarization;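 active = percent inhibition above a cutoff equal to the mean of all tested compounds plus 3 SD, cut at about 15% in these data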
Target sequence (Q9UM07 whole entry, looked up): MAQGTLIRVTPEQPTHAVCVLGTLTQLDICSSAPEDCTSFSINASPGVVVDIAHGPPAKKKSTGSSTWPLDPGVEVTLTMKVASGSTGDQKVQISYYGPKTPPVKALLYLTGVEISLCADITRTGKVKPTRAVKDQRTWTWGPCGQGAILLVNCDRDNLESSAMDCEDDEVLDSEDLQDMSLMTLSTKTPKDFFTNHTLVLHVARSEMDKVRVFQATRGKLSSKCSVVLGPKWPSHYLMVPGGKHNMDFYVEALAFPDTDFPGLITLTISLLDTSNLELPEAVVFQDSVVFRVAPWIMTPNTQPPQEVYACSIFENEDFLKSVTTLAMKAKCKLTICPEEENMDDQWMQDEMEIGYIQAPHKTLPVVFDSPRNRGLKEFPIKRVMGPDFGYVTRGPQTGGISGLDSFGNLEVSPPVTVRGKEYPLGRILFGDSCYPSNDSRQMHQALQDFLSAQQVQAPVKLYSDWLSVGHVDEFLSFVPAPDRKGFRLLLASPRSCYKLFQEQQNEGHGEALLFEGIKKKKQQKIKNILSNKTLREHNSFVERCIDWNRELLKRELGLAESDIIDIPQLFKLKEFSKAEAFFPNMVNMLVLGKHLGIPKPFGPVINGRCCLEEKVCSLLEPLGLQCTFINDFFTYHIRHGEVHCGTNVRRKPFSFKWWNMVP
Apaf-1 inh = human Apaf-1 inhibition; inhibition, % at 20 µM; hit rate 0.71% among 330,000; O14727; reconstituted apoptosome caspase-3 activity, DEVD-Rh110 fluorescence; active = inhibition of at least 40% at 20 µM
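System: reconstituted apoptosome with Apaf-1, cytochrome c, caspase-9, procaspase-3, dATP; Signal: Rh110 fluorescence intensity; Schedule: 30 min compound preincubation, 50 min activation, room temperature; Reagent: cytochrome c trigger plus (Z-DEVD)2-Rh110 caspase-3 substrate.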
TCR CD3 inh = blocks the human TCR-CD3 interaction; TAMRA-labeled TCR probe fluorescence, biochemical; inhibition, % at 9.4 µM; hit rate 0.37% among 360,000; AID 651800; in the data active = inhibition above about 19%;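 note: recombinant mutant TCR 2C K166C tagged with TAMRA read by polarization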
TDP2 absorb = blocks human TDP2 phosphodiesterase activity; recombinant TDP2, T5PNP hydrolysis, p-nitrophenol absorbance 415 nm; inhibition, % at 12.8 µM; hit rate 0.34% among 370,000;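 active = inhibition above the mean of all tested compounds plus 3 SD, set per campaign, cut at about 25% in these data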
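Read-out basis: percent inhibition. System: recombinant human TDP2. Buffer or medium: Mg2+-containing Tris-HCl buffer, pH 7.5. Repeats: single replicate. Timing: reaction 2 h, 37 °C. Benchmarks: high control without enzyme, low control DMSO plus TDP2. Probe or stimulus: 5 mM T5PNP. Doses: 12.8 µM only. Measured by: epi absorbance of p-nitrophenol freed from T5PNP by hydrolysis.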
GSTO1 counter = counter-screen for RBBP9 inhibitors: inhibitors of human GSTO1. recombinant GSTO1, activity-based probe fluorescence polarization. hit rate 1.1% among 300,000. inhibition, % at 5.96 µM. P78417;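 active = inhibition above the campaign mean inhibition plus 3 SD, cut at about 35% in these data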
Apaf-1 inh conf2 = confirmation of Apaf-1 inhibitors. shares compounds with Apaf-1 inh. hit rate 25% among 1,800. AID 504614. reconstituted apoptosome, caspase-3 DEVD-Rh110 fluorescence. inhibition, % at 20 µM;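 active = mean inhibition of at least 40% at 20 µM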
Rh110 quench = counter-screen for Apaf-1 inhibitors: fluorescence interference; activation (fluorescence interference), % at 20 µM; shares compounds with Apaf-1 inh; 1,800 tested, under 10 active; AID 504615; Rh110 fluorescence interference, quenched caspase reaction;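 active = signal rise of 40% or more at 20 µM, treated as a fluorescence artifact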
Apaf1 inh interf = shows fluorescence interference in the Apaf-1 inhibitor assay format. 460 tested, under 10 active. shares compounds with Apaf-1 inh. fluorescence interference counterscreen, Apaf-1 assay format. IC50, µM; call rule not given here
Numbers stand for hits; - = inactive; . = no result shown. Shown are actives, neighbours in structure and some others; about 2.4% of the full set was active somewhere.

SMILES	SIAE inh	PAD4 FP inh	Apaf-1 inh	TCR CD3 inh	TDP2 absorb	GSTO1 counter	Apaf-1 inh conf2	Rh110 quench	others
FC(F)(F)c1cccc(N2CCN(Cc3cccnc3)CC2)c1	-	-	-	-	-	-	.	.
CC(C)OP(=O)(OC(C)C)C(Nc1ccccn1)c1ccc(F)cc1 (stereo not drawn)	-	-	54.9	-	-	-	-	-
CC(C)(C)OC(=O)C[C@@H]1C/C=C\C[C@H](CC(=O)N(CCO)Cc2ccccc2)C(=O)N[C@@H](Cc2ccccc2)COC1=O	-	-	-	-	-	.	.	.
O=c1c(-c2ccc(Br)cc2)[n+]([O-])c2ccccc2n1OCc1ccccc1	-	-	-	-	-	-	.	.
CN1CCc2nc(SCC(=O)Nc3cccc(F)c3)c(C#N)c(-c3cccs3)c2C1	-	-	67.4	-	-	-	-	-
CN(C)c1cccc2c1c(NC(=O)Nc1ccccc1)nn2C	-	-	82.4	-	-	-	-	-
Cc1ccc(S(=O)(=O)N(C)C)cc1NC(=S)Nc1cccc2ccccc12	-	-	93.2	-	-	-	-	-
O=c1[nH]c(=O)n(C2CCCCCC2)c(O)c1C=NCc1ccc(F)cc1	-	-	40.4	-	-	-	-	-
C/C(=C\C(=S)Nc1ccccc1)Nc1ccc2ccccc2c1	-	-	41.2	-	-	-	-	-
CCC1CCCCN1C(=O)COc1ccc(N(C)S(=O)(=O)c2ccc(C)cc2)cc1 (stereo not drawn)	-	-	50.9	-	-	-	-	-
Cc1ccc(CC#N)c(-c2c(CC#N)ccc(C)c2C)c1C	-	.	.	-	-	.	.	.
Cc1nnc(NS(=O)(=O)c2ccc(N=Nc3ccc(N)nc3N)cc2)s1	-	.	.	-	-	.	.	.
Cc1cc(C)nc(SCC(=O)c2ccc(F)cc2)n1	-	-	-	-	-	-	.	.
CC(C)Sc1nc(N2CCOCC2)c2c(c1C#N)CC(C)(C)N(C)C2	-	-	-	-	-	-	.	.
CCCCCCCCC[n+]1cccc2c3ccccc3ccc21	.	-	-	.	.	-	.	.
C#CCOCCOCCOCCNc1nc(N2CCN(C(=O)[C@H](CCCCN)n3cc(CN)nn3)CC2)nc(N2CCN(C(=O)[C@H](CCCCN)n3cc(CN)nn3)CC2)n1	-	-	44.1	-	-	.	-	-
CCCN(CC(=O)Nc1ccccc1C)C(=O)CCCOc1ccc(Br)cc1	-	-	52.9	-	-	.	42.6	-	Apaf1 inh interf=-
COc1ccc(N2CCN(C(=O)c3ccc(COc4ccc5c(C)cc(=O)oc5c4)cc3)CC2)cc1	-	-	57.7	-	-	-	-	-
CCN(C(=S)Nc1cccnc1)c1cccc2ccccc12	-	-	85	-	-	-	-	-
N#CCCN(C(=O)COC(=O)CCc1ccccc1)c1ccccc1	-	-	-	-	-	-	.	.
COc1ccc(/C=N/Nc2cc(N3CCCC3)nc(N3CCCC3)n2)cc1	-	-	93.4	-	-	36.5	96.3	-	Apaf1 inh interf=-
Cc1ccc(NC(=O)CSCC(=O)N=c2sccn2C)cc1	-	-	-	-	-	-	.	.
CCc1nc(SCC(=O)NCCc2ccccc2)n[nH]1	-	-	-	-	-	-	.	.
NC(=O)c1c(NC(=O)c2ccccc2)sc2c1CCN(Cc1ccccc1)C2	-	-	-	-	-	-	.	.
Cc1ccc(NC(=O)COC(=O)c2cc(-c3cccs3)nn2-c2ccccc2)cc1[N+](=O)[O-]	-	-	-	-	-	-	.	.
SMILES	SIAE inh	PAD4 FP inh	Apaf-1 inh	TCR CD3 inh	TDP2 absorb	GSTO1 counter	Apaf-1 inh conf2	Rh110 quench	others
COc1ccc(C(CNC(=O)C2CC(=O)N(Cc3ccccc3)C2)N2CCCC2)cc1 (stereo not drawn)	-	-	61.5	-	-	.	-	-
CCOC(=O)c1nn(-c2ccc(C)c(C)c2)c(=O)c2c(N)scc12	-	-	56.3	-	-	-	41.0	-	Apaf1 inh interf=-
OCCCCNc1cccc2ccccc12	-	-	80.9	-	-	-	-	-
CC(C)c1ccccc1NC(=O)Nc1nc(C(N)Cc2ccc(C(F)(F)F)cc2)cs1 (stereo not drawn)	-	.	.	-	-	.	.	.
Cc1ccc(C(=O)Nn2c(N)c(S(=O)(=O)c3ccc(C)cc3)c3nc4ccccc4nc32)cc1	-	-	-	-	-	-	.	.
O=S(=O)(O)c1cc(O)ccc1O	-	-	-	-	-	-	.	.
COC(=O)c1cccc(C23CC4(C2)[C@H](CN(CC2CCCCC2)[C@@H]4c2ccccc2)C3c2ccccc2)c1 (stereo partly drawn)	-	-	40.3	-	-	-	-	-
COCc1nnc(NC(=O)c2ccc(S(=O)(=O)N3CCCCCC3)cc2)o1	-	-	-	-	-	-	.	.
Cc1nc(C(=O)NNC(=O)Nc2ccccc2)cs1	-	-	56.7	-	-	-	-	-
N#CC1(C#N)COC23CCCCC2C1(C#N)C(=N)O3 (stereo not drawn)	-	-	-	-	-	-	.	.
CC(=O)Oc1ccc(-c2cc3ccccc3oc2=O)cc1	-	-	-	-	-	-	.	.
Cc1ccc(/C=C/c2onc(C)c2S(=O)(=O)N2CCC(C(=O)N3CCN(C)CC3)CC2)cc1	-	-	45	-	-	-	-	-
COc1ccccc1NC(=S)Nc1cccc2cnccc12	-	-	97	-	-	-	-	-
COCCNC(=S)N/N=C(\C)c1ccc(O)cc1	-	-	-	-	-	-	.	.
Cc1ccc(N(C(=O)CNC(=O)c2ccco2)C(C(=O)NC2CCCCC2)c2cccnc2)cc1C (stereo not drawn)	-	-	-	-	-	-	.	.
C/C(=C\C(=S)Nc1ccccc1)Nc1cccc2ccccc12	-	-	96.6	-	-	-	-	-
CCCN(CC(=O)Nc1ccccc1OC)C(=O)CSc1ccc(Br)cc1C	-	-	57.3	-	-	.	40.2	-	Apaf1 inh interf=-
Cc1cc(C2CCCCC2)n(O)c(=O)c1	-	-	-	-	-	-	.	.
COC(=O)CCC(=O)OC1(C)C(=O)C2=CN(Cc3ccc4c(c3)OCO4)C(c3ccc(OC)cc3)=CC2=C(Br)C1=O (stereo not drawn)	.	-	-	.	.	-	.	.
CCCCCCCCNC(C)C(O)c1ccc(SC(C)C)cc1 (stereo not drawn)	-	-	57.8	-	-	-	-	-
